Results from different studies.
Compare with care: the assays were run in different laboratories.
Target: Serine/threonine-protein kinase PRP4 homolog (PRPF4B, Homo sapiens, UniProt Q13523)

Compound | test | conditions | endpoint | value
Nc1ncnc2occ(-c3ccc(NC(=O)Nc4cc(C(F)(F)F)ccc4F)cc3)c12 | cell-free assay, inhibitor | 20 µM | remaining signal | 100%
COc1ccc2c(O[C@@H]3C[C@H]4C(=O)N[C@]5(C(=O)O)CC5/C=C\CCCCC[C@H](NC(=O)OC5CCCC5)C(=O)N4C3)cc(-c3csc(NC(=O)C(C)C)n3)nc2c1C (some centres unmarked) | cell-free assay, competition with immobilised ligand | 1 µM | remaining binding | 93%
CN1CC(Oc2cnc(C#N)cc2-c2ccn3nc(NC(=O)C4CC4)cc3c2)C1 | enzyme activity, inhibitor | 1 µM | inhibition | 3%
Cc1ccc(C(=O)NCc2ccsc2)cc1C#Cc1cn(C(C)C)c2ncnc(N)c12 | enzyme activity, inhibitor | 1 µM | activity vs control | 114%
CCCCNc1ncc2c(-c3ccc(F)cc3)nn(C[C@H]3CC[C@H](N)CC3)c2n1 | target engagement in cells, inhibitor, chemoproteomics | 20 mM | inhibition | -1.2%
Cc1ccc(C(=O)Nc2ccc(CN3CCN(C)CC3)c(C(F)(F)F)c2)cc1C#Cc1cnc2cccnn12 | enzyme activity, inhibitor | 23.5 nM | remaining activity | 91%
CC(=O)c1c(NS(C)(=O)=O)c2cc(-c3ccc(Cl)cc3)c(-c3ccc(Cl)cc3Cl)nc2n(C)c1=O | cell-free assay, competition with immobilised ligand | 1 µM | remaining binding | 83%
c1ccc(CNc2nc(N3CCOc4ccccc43)nc3c2CCCC3)cc1 | target engagement in cells, inhibitor, chemoproteomics | 20 mM | inhibition | -6.7%
